# Screens deposited in PubChem BioAssay by several laboratories.
# Rows were chosen to be rich in hits. Some 4.1% of all compounds tested hit in one or more screens of this group.
# FLuc stim CS: FLuc activators, initial screening, artefact control for FLuc-dependent activation tests, biochemical, ATPlite luminescence. Luciferin 4-monooxygenase (Photinus pyralis), P08659. ATPlite luciferase biochemical, 10 min; 0 = ATP-free wells, 1 = DMSO control. activation factor at 10 µM. 200,000 tested, under 10 active;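 active = luciferase activation factor, scaled between plate controls, of at least 2 with compound at 10 µM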
# Target sequence (P08659 whole entry, looked up): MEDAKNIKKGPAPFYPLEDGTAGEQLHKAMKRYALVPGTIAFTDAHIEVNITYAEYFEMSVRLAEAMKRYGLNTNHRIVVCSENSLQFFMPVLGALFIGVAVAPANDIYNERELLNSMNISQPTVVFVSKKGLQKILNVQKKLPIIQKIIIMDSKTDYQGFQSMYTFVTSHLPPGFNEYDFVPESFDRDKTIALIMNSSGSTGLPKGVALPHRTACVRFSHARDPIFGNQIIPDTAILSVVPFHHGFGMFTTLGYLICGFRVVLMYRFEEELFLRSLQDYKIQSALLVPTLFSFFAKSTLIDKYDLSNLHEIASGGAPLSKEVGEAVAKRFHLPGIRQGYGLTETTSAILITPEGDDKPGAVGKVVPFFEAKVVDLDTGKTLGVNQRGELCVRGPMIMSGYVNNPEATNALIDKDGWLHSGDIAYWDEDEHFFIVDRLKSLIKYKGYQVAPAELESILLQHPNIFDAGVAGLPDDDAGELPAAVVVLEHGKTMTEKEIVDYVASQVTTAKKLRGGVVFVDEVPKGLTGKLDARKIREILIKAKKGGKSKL
#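 System: luciferase plus luciferin reagent, cell-free; medium: PBS as buffer for the ATP substrate; dosing: test compounds dosed from 2 mM stocks in 100% DMSO; timing: 10 min post-reagent at room temperature; measured by: luminescence measurement of luciferase light output; evaluation: luciferase activation, seen as luminescence increase over controls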
# APP 5'UTR act: activators of APP 5'UTR luciferase reporter, primary screen, SH-SY5Y cells; SH-SY5Y APP 5'UTR luciferase reporter, luminescence; zero percent = DMSO vehicle wells; activation, % at 2 µM; hit rate 1% among 190,000; AID 1276, 2008;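 active = activation above a set limit, based on mean plus 3 SD of controls, cut at about 140% in these data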
# NF-kB expr up: activators of NF-kB expression in neurons, primary screen, cell-based, HTS | AID 1239, 2008 | hit rate 1.6% among 190,000 | fold change at 12.5 µM | human neuronal cells, NF-kB reporter expression; hits give high values; in the data active = fold change above about 3.3
# FLuc inhib CS: firefly luciferase enzyme inhibitors, primary screen, artefact control for luciferase-based inhibitor screens, biochemical, luminescence, ATPLite; Luciferin 4-monooxygenase (Photinus pyralis), P08659; 10 min; inhibition, % at 10 µM; hit rate 1.5% among 200,000; AID 1006, 2008;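 active = inhibition above about 50% when tested at 10 µM, limit read from the data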
# STAT1 act: STAT1 signaling activators, primary screen, cell-based, HTS, luciferase reporter; NIH 3T3 STAT1-luciferase reporter, IFN-gamma, luminescence; 100% = IFN-gamma alone, no compound; activation (% of control), % at 5.5 µM; hit rate 2.6% among 200,000;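 active = activation above the screen-wide mean activation plus 3 SD, cut at about 130% in these data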
# A number is an active result; 0 = inactive; - = no result given.
SMILES,FLuc stim CS,APP 5'UTR act,NF-kB expr up,FLuc inhib CS,STAT1 act
COC(=O)c1nnn(-c2nonc2N)c1COc1ccc(C=O)cc1OC,0,0,0,0,0
CC(=O)c1sc(NC(=O)c2ccc(C)c(C)c2)nc1C,0,172,0,0,147
COC(=O)c1ccc(COc2ccccc2/C=N/NS(=O)(=O)c2ccc(C)cc2)cc1,0,0,0,0,0
COc1ccc(C2C(=O)c3ccccc3C2=O)cc1OC,0,0,0,82,0
Cc1ccc(C)c2c1[nH]c1ccc([N+](=O)[O-])cc12,0,0,0,0,0
O=C(Nc1ccc(N2CCOCC2)c(Cl)c1)c1ccc([N+](=O)[O-])o1,0,0,0,0,129
Cn1c(=O)c2c(nc(CN3CCN(CCO)CC3)n2Cc2cccc3ccccc23)n(C)c1=O,0,0,4.28,0,0
O=C(CCS(=O)(=O)c1ccc(Br)s1)Nc1ccccc1Br,0,0,0,0,0
CCn1c(COc2ccccc2Cl)nnc1SCC(=O)Nc1ncccc1C,0,0,0,0,0
CC(=O)Cc1nsc(Nc2ccc3c(c2)OCCO3)n1,0,0,0,0,148
CCOc1ncccc1C(=O)OCc1ccc(C(=O)OC)cc1,0,0,0,0,130.0
Cc1cc(OCC(=O)N2CCCCCC2)ccc1[N+](=O)[O-],0,0,0,0,138
Cc1c(/C=C/C(=O)c2ccc(Cl)s2)cnn1C,0,0,0,62,0
CCOC(=O)CSc1nnc(-c2ccc(Cl)cc2Cl)o1,0,0,0,56.4,0
C/C(=N\OC(=O)c1cccc(C(F)(F)F)c1)c1sc(-c2ccccc2)nc1C,0,0,3.98,0,0
CCOC(=O)c1ccc(NC(=O)CSC(=S)N2CCOCC2)cc1,0,0,0,0,0
CCc1nnc(NC(=O)c2ccc3c(c2)C(=O)N(C(C)(C)C)C3=O)s1,0,0,0,69,0
COc1ccc(NC(=O)C2=C(C)Nc3nc(CCCO)nn3C2c2ccc(OC)c(OC)c2)cc1 (stereo not drawn),0,0,0,0,0
COc1cccc(C(=O)/C=C/Nc2ccc(S(=O)(=O)Nc3ncccn3)cc2)c1,0,0,0,0,139.3
C=CCn1c(SCC(=O)NC23CC4CC(CC(C4)C2)C3)nc2cc(C(=O)O)ccc2c1=O,0,0,0,0,0
Cc1ccc(CNC(=O)COC(=O)CCC(=O)c2cccs2)cc1,0,0,0,0,0
Clc1ccc(OCc2cn3ccccc3n2)c2ncccc12,0,0,0,0,145
Cc1nc(=O)c(-c2ccccc2)c(C)n1CCCCCC(=O)O,0,0,0,0,0
CCn1ncc(/C=C/C(=O)c2ccccc2)c1C,0,198,0,82,133
Fc1ccc2c(c1)[C@H]1OCC[C@H]1[C@@H](c1ccco1)N2,0,0,0,0,0
SMILES,FLuc stim CS,APP 5'UTR act,NF-kB expr up,FLuc inhib CS,STAT1 act
COc1ccc(C2CC(=O)c3ccccc3O2)cc1 (stereo not drawn),0,0,3.8,0,0
Cc1cn2nc(N)c3ccccc3c2n1,0,0,0,0,0
CCOC(=O)c1ccc(N2Cc3ccccc3C2=NC(=O)c2cccs2)cc1,0,0,0,0,0
Clc1ccc(-c2ccc(SCc3ccccn3)nn2)cc1,0,0,0,0,144.8
Clc1ccccc1OCc1nnc(-c2ccccc2Br)o1,0,0,0,0,137
C=CCOc1ccc(/C=N/NC(=O)C(=O)Nc2ccccn2)cc1OC,0,0,0,0,0
Clc1ccc2c(c1)[C@H]1OCC[C@H]1[C@@H](c1ccco1)N2,0,0,0,59,0
CCOc1ccc(NC(=O)c2cnsn2)cc1,0,153,3.5,61,0
O=C1NC(=O)/C(=C/c2ccc(O)cc2)S1,0,0,0,0,130
C/C(=N\OC(=O)c1cccc(C)c1)c1sc(-c2ccccc2)nc1C,0,0,3.58,0,0
CN(C)C(=O)COC(=O)c1ccccc1Nc1ccc(SC(F)F)cc1,0,0,0,0,131
CCC(=O)Nc1cccc(NC(=S)NC(=O)c2ccc(C)cc2)c1,0,0,0,0,145
COC(=O)c1ccc(-n2nnnc2SCc2ccccc2OC)cc1,0,0,0,0,0
CCn1cc(/C=N/O)c(C)n1,0,0,0,0,0
CC(C)(C)c1ccc(NC(=O)C(=O)C2C(=O)Nc3ccccc32)cc1 (stereo not drawn),0,0,0,0,0
COc1ccccc1Nc1nc(N)nc(CN2CCc3ccccc3C2)n1,0,0,0,0,0
O=C(N=c1nc2ccccn2s1)c1ccccc1,0,-,-,95.2,-
Cc1nc2cc(NC(=O)CCS(=O)(=O)c3ccccc3)ccc2s1,0,0,0,0,150.2
OCCC1CN(Cc2cn[nH]c2C2CCCCC2)CCN1C1CCCCC1 (stereo not drawn),0,0,0,0,0
O=C(Cn1cc(F)c(=O)[nH]c1=O)NCCO,0,0,0,0,0
CCc1ccc2nc3sc(C(=O)O)cc3cc2c1,0,0,0,68,0
O=C(Nc1cccc2ccccc12)c1ccc(OC(=S)N2CCOCC2)cc1,0,0,0,0,0
CCCN1C(=O)/C(=C2\SC(N3CCCCC3)=NC2=O)c2ccccc21,0,0,0,71,0
c1ccc2c(c1)CC/C2=N/Nc1nc2ccccc2[nH]1,0,180.0,3.4,0,137.4
COc1ccc(-c2nnc(SCc3ccccc3F)o2)cc1OC,0,0,0,0,0
SMILES,FLuc stim CS,APP 5'UTR act,NF-kB expr up,FLuc inhib CS,STAT1 act
O=C(NC(=S)Nc1ccc(Cl)cn1)c1cccs1,0,186.4,4.03,67.8,194.5
COc1ccc(CCNC(=O)CSc2ccc(-c3ccncc3)nn2)cc1,0,0,0,0,0
COCCNC(=O)CN(C(=O)CCC(=O)Nc1cc(C)on1)c1ccccc1C,0,0,0,0,0
CCOc1ccc(NC(=O)c2oc3ccccc3c2NC(=O)CC)cc1,0,0,5.1,0,0
Cc1cc(NC(=O)C23CCC(C)(c4nc5cc(Cl)c(Cl)cc5nc42)C3(C)C)no1 (stereo not drawn),-,0,-,-,0
CCCc1ccc(C(=O)/C=C/N(C)C)cc1,0,0,0,74.1,0
O=C(CCC(=O)Nc1ccccc1)NNC(=O)C(c1ccccc1)c1ccccc1,0,0,0,0,0
O=C(CSc1cccc[n+]1[O-])c1cc2ccccc2o1,0,0,4.2,0,0
CCOc1ccc(NC(=O)c2ccccn2)cc1,0,0,0,96,0
O=C(Nc1ccc(O)cc1)c1cc2ccccc2c(=O)s1,0,0,0,0,0
CCOc1ccc(C(=O)Nc2ncccc2Cl)cc1,0,0,0,0,129
Cc1ccc(N=C/C(C(=O)C(F)(F)F)=C(\O)c2cccs2)cc1,0,189.6,0,0,0
NC(=O)c1cc(Cc2ccccc2)sc1NC(=O)c1ccco1,0,0,3.4,0,142
Cn1cccc1/C=C1\Cc2ccccc2C1=O,0,184,7.2,58,140
Cc1nn(CC(=O)OC(C)C(=O)Nc2ccccc2[N+](=O)[O-])c(C)c1[N+](=O)[O-] (stereo not drawn),0,0,0,0,0
CC(=O)N1CCc2cc(N=NC3=C(O)CC(C)(C)CC3=O)ccc21,0,0,0,0,131.7
